This experiment deals with T1, fMet-Leu-Phe receptor (Homo sapiens, UniProt P21462).
T1 sequence (P21462 whole entry): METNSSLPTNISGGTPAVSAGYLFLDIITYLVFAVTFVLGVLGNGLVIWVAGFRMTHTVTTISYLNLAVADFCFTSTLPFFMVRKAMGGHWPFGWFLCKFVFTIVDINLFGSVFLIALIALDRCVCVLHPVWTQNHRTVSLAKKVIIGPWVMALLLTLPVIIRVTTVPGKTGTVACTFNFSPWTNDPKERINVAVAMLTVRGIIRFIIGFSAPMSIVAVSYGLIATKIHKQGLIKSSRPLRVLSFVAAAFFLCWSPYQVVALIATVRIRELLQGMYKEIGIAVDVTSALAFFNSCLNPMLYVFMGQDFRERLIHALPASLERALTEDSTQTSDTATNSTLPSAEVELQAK
The experiment in a line: Biased agonist activity at human FPR1 expressed in FlpIn-CHO cells assessed as intracellular calcium mobilization by Fluo-4-AM dye based fluorescence assay. The gist of the method:
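Agonist transduction coefficients (Log(τ/KA)) for each signaling output estimated with an extension of the Black-Leff operational model. Values normalized to a reference ligand and to Ca2+ mobilization as reference pathway, giving ΔLog(τ/KA) and Log(bias factors). Data are mean ± SEM of 4 independent experiments, each performed in duplicate.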
On the technique in general: Calcium flux is commonly read through the fluorescence of an indicator in the cells.

One may read the EC50 as the concentration needed to bring the measured effect to its halfway point. In the case of `CCCCC(C(=O)Nc1ccc(Cl)cc1)n1nc(C)cc(Cc2ccccc2OC)c1=O` (stereo unspecified), the EC50 was 891 nM.

For the origin of these results see BindingDB's records for doi:10.1021/acs.jmedchem.8b01912 (Monash University, 2019).
